Measurements from ChEMBL document CHEMBL4359877, “Identification of benzothiazinones containing an oxime functional moiety as new anti-tuberculosis agents” (Eur J Med Chem, 2019).

Columns and labels:
[1] = Cmax in Sprague-Dawley rat at 200 mg/kg, po measured upto 24 hrs by HPLC analysis; format: ADME, organism-based; design: dose 200 mg/kg, route oral; details: in vivo
Procedure, shortened: (§1)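 SD rats, 180–220 g; single intravenous dose 2.5 mg/kg or oral doses of 25, 50 or 200 mg/kg, n = 6, half of each sex. Serum sampling, acetonitrile deproteinisation and HPLC quantification followed the mouse procedure. Parameters derived from concentration–time data; F% obtained from the oral and IV exposures.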

CYP3A4 = CYP3A4 (Homo sapiens, UniProt P08684); assay: (§2) Inhibition of CYP3A4 (unknown origin); format: ADME
Chain of CYP3A4 (P08684 whole entry): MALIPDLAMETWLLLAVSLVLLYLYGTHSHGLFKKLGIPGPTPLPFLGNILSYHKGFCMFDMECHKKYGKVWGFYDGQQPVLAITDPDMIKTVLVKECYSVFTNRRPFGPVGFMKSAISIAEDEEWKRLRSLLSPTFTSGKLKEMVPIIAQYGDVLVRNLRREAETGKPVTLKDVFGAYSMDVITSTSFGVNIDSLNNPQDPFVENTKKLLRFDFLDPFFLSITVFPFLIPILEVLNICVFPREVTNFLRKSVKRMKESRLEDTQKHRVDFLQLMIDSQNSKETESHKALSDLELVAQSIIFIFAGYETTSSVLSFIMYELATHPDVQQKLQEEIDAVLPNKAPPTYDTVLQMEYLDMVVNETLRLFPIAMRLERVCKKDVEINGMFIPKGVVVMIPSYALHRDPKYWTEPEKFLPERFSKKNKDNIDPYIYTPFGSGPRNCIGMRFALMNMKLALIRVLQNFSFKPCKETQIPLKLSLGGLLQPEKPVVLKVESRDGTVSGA

[2] = Oral bioavailability in Sprague-Dawley rat at 50 mg/kg measured upto 24 hrs by HPLC analysis; format: ADME, organism-based; details: in vivo; procedure, shortened: as §1
[3] = Mutagenicity in Salmonella typhimurium TA102 in presence of S9 fraction by mini-Ames test; format: toxicity, subcellular; details: salmonella enterica subsp. enterica serovar typhimurium
[4] = AUC (0 to infinity) in ICR mouse at 25 mg/kg, po measured upto 24 hrs by HPLC analysis; format: ADME, organism-based; design: dose 25 mg/kg, time infinity, route oral; details: in vivo
Procedure, shortened: (§3)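 Female SPF ICR mice, 18–22 g, fasted overnight, 3 per group; single oral dose 25 mg/kg as suspension in 0.5% CMC. Jugular vein blood drawn at 0.25, 0.5, 1, 2, 4, 6, 8 and 24 h; serum deproteinised with acetonitrile, dried, redissolved and quantified by HPLC. AUC, t1/2, Cmax and Tmax taken directly from concentration–time data.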

CYP2C9 = CYP2C9 (Homo sapiens, UniProt P11712); assay: (§4) Inhibition of CYP2C9 (unknown origin); format: ADME
Chain of CYP2C9 (P11712 whole entry): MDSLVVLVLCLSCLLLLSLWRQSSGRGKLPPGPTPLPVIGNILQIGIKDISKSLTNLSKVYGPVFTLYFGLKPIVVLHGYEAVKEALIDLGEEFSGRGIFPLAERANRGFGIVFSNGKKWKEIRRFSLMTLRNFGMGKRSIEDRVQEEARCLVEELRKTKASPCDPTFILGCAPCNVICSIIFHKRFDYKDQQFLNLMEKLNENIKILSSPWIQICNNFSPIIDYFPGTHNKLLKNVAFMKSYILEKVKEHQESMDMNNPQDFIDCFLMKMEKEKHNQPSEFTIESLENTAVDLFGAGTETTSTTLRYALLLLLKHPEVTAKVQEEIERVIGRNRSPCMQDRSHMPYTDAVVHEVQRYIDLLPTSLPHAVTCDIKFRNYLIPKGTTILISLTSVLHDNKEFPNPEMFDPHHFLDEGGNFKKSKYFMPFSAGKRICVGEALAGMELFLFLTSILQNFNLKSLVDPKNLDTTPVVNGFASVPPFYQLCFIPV

[5] = Cmax in Sprague-Dawley rat at 50 mg/kg, po measured upto 24 hrs by HPLC analysis; format: ADME, organism-based; design: dose 50 mg/kg, route oral; details: in vivo; procedure, shortened: as §1
[6] = Oral bioavailability in Sprague-Dawley rat at 25 mg/kg measured upto 24 hrs by HPLC analysis; format: ADME, organism-based; details: in vivo; procedure, shortened: as §1
[7] = Half life in Sprague-Dawley rat at 2.5 mg/kg, iv measured upto 24 hrs by HPLC analysis; format: ADME, organism-based; details: in vivo; procedure, shortened: as §1
[8] = tested on: Mycobacterium tuberculosis; assay: Antituberculosis activity against Mycobacterium tuberculosis H37Rv infected in BALB/C mouse assessed as reduction in log10CFU in lungs at 25 mg/kg, po administered once daily for 5 days per week for a total of 3 weeks started on day 10 post-infection; format: functional
[9] = Cmax in ICR mouse at 25 mg/kg, po measured upto 24 hrs by HPLC analysis; format: ADME, organism-based; design: dose 25 mg/kg, route oral; details: in vivo; procedure, shortened: as §3
[10] = Tmax in Sprague-Dawley rat at 50 mg/kg, po measured upto 24 hrs by HPLC analysis; format: ADME, organism-based; details: in vivo; procedure, shortened: as §1
[11] = Mutagenicity in Salmonella typhimurium TA102 in absence of S9 fraction by mini-Ames test; format: toxicity; details: salmonella enterica subsp. enterica serovar typhimurium
[12] = Half life in ICR mouse at 25 mg/kg, po measured upto 24 hrs by HPLC analysis; format: ADME, organism-based; details: in vivo; procedure, shortened: as §3
[13] = Acute toxicity in Sprague-Dawley rat assessed as death at 2 g/kg, po measured continuously for first 4 hrs followed by every 1 hr for next 24 hrs and subsequent 8 hrs interval for 7 days; format: organism-based; details: in vivo, 2000 mg/kg
Procedure, shortened: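 SD rats, 180–220 g, randomised, ten per group, food withheld overnight. Single oral dose of 2 g/kg suspended in 5% CMC; controls given vehicle only. Watched continuously for 4 h, hourly for the next 24 h, then every 8 h through day 7 for deaths or changes. Read-out is survivors/total at 7 days.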

[14] = AUC (0 to infinity) in Sprague-Dawley rat at 50 mg/kg, po by HPLC analysis; format: ADME, organism-based; design: dose 50 mg/kg, time infinity, route oral; details: in vivo; procedure, shortened: as §1
[15] = AUC (0 to infinity) in Sprague-Dawley rat at 2.5 mg/kg, iv by HPLC analysis; format: ADME, organism-based; design: dose 2.5 mg/kg, route intravenous, time infinity; details: in vivo; procedure, shortened: as §1
[16] = Half life in Sprague-Dawley rat at 50 mg/kg, po measured upto 24 hrs by HPLC analysis; format: ADME, organism-based; details: in vivo; procedure, shortened: as §1
[17] = Half life in Sprague-Dawley rat at 200 mg/kg, po measured upto 24 hrs by HPLC analysis; format: ADME, organism-based; details: in vivo; procedure, shortened: as §1
[18] = Tmax in Sprague-Dawley rat at 25 mg/kg, po measured upto 24 hrs by HPLC analysis; format: ADME, organism-based; details: in vivo; procedure, shortened: as §1
[19] = MRT in ICR mouse at 25 mg/kg, po measured upto 24 hrs by HPLC analysis; format: ADME, organism-based; details: in vivo; procedure, shortened: as §3
CYP1A2 = target: T1, CYP1A2 (Homo sapiens, UniProt P05177); assay: (§5) Inhibition of CYP1A2 (unknown origin); format: ADME
T1 sequence (P05177 whole entry): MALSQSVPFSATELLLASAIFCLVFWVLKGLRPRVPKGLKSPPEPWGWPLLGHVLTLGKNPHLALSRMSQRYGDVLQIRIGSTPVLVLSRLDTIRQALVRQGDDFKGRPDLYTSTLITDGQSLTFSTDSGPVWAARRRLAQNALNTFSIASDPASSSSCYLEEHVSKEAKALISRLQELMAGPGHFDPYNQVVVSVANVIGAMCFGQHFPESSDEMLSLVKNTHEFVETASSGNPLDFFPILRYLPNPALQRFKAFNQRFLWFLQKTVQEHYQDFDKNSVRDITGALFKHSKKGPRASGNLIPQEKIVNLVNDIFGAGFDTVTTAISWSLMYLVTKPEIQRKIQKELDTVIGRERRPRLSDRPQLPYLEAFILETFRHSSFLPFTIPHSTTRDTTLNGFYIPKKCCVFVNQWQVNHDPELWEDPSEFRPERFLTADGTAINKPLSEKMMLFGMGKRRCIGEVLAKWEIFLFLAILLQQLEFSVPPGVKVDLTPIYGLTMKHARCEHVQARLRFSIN

[20] = Cytotoxicity against African green monkey Vero cells assessed as reduction in cell viability; format: cell-based; details: chlorocebus sabaeus
[21] = Tmax in Sprague-Dawley rat at 200 mg/kg, po measured upto 24 hrs by HPLC analysis; format: ADME, organism-based; details: in vivo; procedure, shortened: as §1
[22] = tested on: Mycobacterium tuberculosis; assay: Antimycobacterial activity against Mycobacterium tuberculosis H37Rv ATCC 27294 assessed as reduction in bacterial cell growth incubated for 7 days by microplate alamar blue assay; format: functional; details: H37Rv ATCC 27294, 168 h
Procedure, shortened: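 MABA: H37Rv or clinical MDR isolates (resistant to INH and RFP, Beijing Chest Hospital patients) grown to late log phase in 7H9 with glycerol, Tween 80 and ADC, washed, filtered and frozen. Two-fold compound dilutions with 2 × 10⁵ CFU per well, 37 °C; Alamar blue plus Tween 80 added on day 7, fluorescence (ex 530/em 590) read after 16–24 h. MIC = lowest concentration giving ≥90% fluorescence reduction versus mean of bacterium-only controls; RIF and INH as positive controls.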

[23] = Oral bioavailability in Sprague-Dawley rat at 200 mg/kg measured upto 24 hrs by HPLC analysis; format: ADME, organism-based; details: in vivo; procedure, shortened: as §1
[24] = Mutagenicity in Salmonella typhimurium TA100 in presence of S9 fraction by mini-Ames test; format: toxicity, subcellular; details: salmonella enterica subsp. enterica serovar typhimurium
[25] = Half life in Sprague-Dawley rat at 25 mg/kg, po measured upto 24 hrs by HPLC analysis; format: ADME, organism-based; details: in vivo; procedure, shortened: as §1
[26] = Cmax in Sprague-Dawley rat at 25 mg/kg, po measured upto 24 hrs by HPLC analysis; format: ADME, organism-based; design: dose 25 mg/kg, route oral; details: in vivo; procedure, shortened: as §1
[27] = tested on: Mycobacterium tuberculosis; assay: Antimycobacterial activity against Mycobacterium tuberculosis H37Rv assessed as reduction in bacterial cell growth at 32 ug/ml by Low-oxygen recovery assay; format: functional
[28] = Tmax in ICR mouse at 25 mg/kg, po measured upto 24 hrs by HPLC analysis; format: ADME, organism-based; details: in vivo; procedure, shortened: as §3
[29] = AUC (0 to infinity) in Sprague-Dawley rat at 25 mg/kg, po by HPLC analysis; format: ADME, organism-based; design: dose 25 mg/kg, route oral, time infinity; details: in vivo; procedure, shortened: as §1
[30] = AUC (0 to infinity) in Sprague-Dawley rat at 200 mg/kg, po by HPLC analysis; format: ADME, organism-based; design: dose 200 mg/kg, route oral, time infinity; details: in vivo; procedure, shortened: as §1
[31] = Cmax in Sprague-Dawley rat at 2.5 mg/kg, iv measured upto 24 hrs by HPLC analysis; format: ADME, organism-based; design: dose 2.5 mg/kg, route intravenous; details: in vivo; procedure, shortened: as §1
[32] = Mutagenicity in Salmonella typhimurium TA100 in absence of S9 fraction by mini-Ames test; format: toxicity; details: salmonella enterica subsp. enterica serovar typhimurium
[33] = tested on: Mycobacterium tuberculosis; assay: Antituberculosis activity against Mycobacterium tuberculosis H37Rv infected in BALB/C mouse assessed as colony forming unit in lungs at 25 mg/kg, po administered once daily via gavage for 5 days per week for 3 weeks starting from 10 days post-infection (reference value: 6.44 +/- 0.34); format: functional
Cytochrome P450 2C19 = Cytochrome P450 2C19 (Homo sapiens, UniProt P33261); assay: Inhibition of CYP2C19 (unknown origin); format: ADME
Chain of Cytochrome P450 2C19 (P33261 whole entry): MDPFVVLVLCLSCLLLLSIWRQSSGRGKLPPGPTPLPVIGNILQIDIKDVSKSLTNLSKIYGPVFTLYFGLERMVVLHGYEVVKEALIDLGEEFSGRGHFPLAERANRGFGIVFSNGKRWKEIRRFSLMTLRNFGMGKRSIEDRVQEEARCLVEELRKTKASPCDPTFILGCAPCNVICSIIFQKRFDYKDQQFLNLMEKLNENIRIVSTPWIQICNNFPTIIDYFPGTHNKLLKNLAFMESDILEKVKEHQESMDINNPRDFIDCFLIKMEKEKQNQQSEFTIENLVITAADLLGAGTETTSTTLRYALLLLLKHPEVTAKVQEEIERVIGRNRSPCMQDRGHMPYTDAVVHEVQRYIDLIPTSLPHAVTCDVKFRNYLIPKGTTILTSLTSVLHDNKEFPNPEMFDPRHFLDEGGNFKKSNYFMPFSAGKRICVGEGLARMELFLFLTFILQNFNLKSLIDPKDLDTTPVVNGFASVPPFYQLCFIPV

CYP2D6 = CYP2D6 (Homo sapiens, UniProt P10635); assay: (§6) Inhibition of CYP2D6 (unknown origin); format: ADME
Chain of CYP2D6 (P10635 whole entry): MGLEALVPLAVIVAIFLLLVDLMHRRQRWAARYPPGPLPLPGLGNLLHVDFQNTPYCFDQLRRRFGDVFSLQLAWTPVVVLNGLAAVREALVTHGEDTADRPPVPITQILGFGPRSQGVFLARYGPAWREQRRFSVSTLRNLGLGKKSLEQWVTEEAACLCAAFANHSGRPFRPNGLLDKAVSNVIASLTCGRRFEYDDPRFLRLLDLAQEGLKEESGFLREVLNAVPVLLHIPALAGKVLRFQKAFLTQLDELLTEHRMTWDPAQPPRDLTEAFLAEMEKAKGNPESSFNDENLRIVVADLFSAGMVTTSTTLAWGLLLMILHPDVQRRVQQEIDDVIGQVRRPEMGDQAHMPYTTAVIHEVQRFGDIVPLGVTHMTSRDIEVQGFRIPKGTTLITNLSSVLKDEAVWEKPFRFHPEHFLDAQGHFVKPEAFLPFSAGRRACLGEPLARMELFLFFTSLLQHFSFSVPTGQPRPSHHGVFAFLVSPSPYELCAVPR

[34] = tested on: Mycobacterium tuberculosis; assay: Antimycobacterial activity against Mycobacterium tuberculosis H37Rv assessed as reduction in bacterial cell growth by Low-oxygen recovery assay; format: functional
Cytochrome P450 3A4 = Cytochrome P450 3A4 (Homo sapiens, UniProt P08684); assay: as §2; format: ADME
Chain of Cytochrome P450 3A4 (P08684 whole entry): as the sequence (P08684 whole entry) above

Cytochrome P450 2C9 = Cytochrome P450 2C9 (Homo sapiens, UniProt P11712); assay: as §4; format: ADME
Chain of Cytochrome P450 2C9 (P11712 whole entry): as the sequence (P11712 whole entry) above

Cytochrome P450 1A2 = target: T2, Cytochrome P450 1A2 (Homo sapiens, UniProt P05177); assay: as §5; format: ADME
T2 sequence (P05177 whole entry): T1 sequence (P05177 whole entry)

[35] = target: Voltage-gated inwardly rectifying potassium channel KCNH2 (Homo sapiens, UniProt Q12809); assay: Inhibition of human ERG transfected in HEK293 cells by whole-cell patch clamp method; format: cell-based
Chain of Voltage-gated inwardly rectifying potassium channel KCNH2 (Q12809 whole entry): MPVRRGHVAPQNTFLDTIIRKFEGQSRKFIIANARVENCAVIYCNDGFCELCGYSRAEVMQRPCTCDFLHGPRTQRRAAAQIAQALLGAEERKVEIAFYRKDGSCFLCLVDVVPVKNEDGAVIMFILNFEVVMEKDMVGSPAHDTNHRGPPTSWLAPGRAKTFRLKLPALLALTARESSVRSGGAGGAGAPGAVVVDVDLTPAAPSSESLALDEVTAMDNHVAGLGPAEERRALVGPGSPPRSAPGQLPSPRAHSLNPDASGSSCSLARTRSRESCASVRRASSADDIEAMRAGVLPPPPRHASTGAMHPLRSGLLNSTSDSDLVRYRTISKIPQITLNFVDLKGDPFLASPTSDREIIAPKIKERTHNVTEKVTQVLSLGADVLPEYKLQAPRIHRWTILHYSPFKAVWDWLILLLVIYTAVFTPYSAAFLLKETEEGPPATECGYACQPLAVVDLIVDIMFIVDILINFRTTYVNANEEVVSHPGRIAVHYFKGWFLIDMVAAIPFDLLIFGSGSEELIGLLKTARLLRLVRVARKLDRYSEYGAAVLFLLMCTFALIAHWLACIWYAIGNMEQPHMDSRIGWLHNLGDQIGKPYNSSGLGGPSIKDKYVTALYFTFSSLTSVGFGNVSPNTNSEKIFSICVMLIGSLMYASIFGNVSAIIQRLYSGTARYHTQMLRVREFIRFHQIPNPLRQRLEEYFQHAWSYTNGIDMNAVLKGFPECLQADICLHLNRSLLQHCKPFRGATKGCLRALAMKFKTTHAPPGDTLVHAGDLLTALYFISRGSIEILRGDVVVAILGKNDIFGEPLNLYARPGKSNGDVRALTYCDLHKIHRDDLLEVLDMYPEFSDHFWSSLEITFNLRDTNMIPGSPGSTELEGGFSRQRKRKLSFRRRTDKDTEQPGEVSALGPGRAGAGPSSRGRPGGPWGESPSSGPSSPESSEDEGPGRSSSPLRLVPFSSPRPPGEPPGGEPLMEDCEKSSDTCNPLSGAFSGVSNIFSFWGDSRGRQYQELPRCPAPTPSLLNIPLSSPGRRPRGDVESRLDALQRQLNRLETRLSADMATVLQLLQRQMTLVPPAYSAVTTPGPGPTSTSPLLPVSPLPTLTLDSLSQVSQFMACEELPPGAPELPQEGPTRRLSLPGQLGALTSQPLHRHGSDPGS

Cytochrome P450 2D6 = Cytochrome P450 2D6 (Homo sapiens, UniProt P10635); assay: as §6; format: ADME
Chain of Cytochrome P450 2D6 (P10635 whole entry): as the sequence (P10635 whole entry) above

Structure (SMILES)	Cmax [1]	bioavailability [2]	Activity [3]	AUC(0-inf) [4]	Cmax [5]	bioavailability [6]	half-life [7]	Cmax [9]	Tmax [10]	Activity [11]	half-life [12]	Activity [13]	AUC(0-inf) [14]	AUC(0-inf) [15]	half-life [16]	half-life [17]	Tmax [18]	MRT [19]	CC50 [20]	Tmax [21]	further results
CON=C1CCC(CN2CCN(c3nc(=O)c4cc(C(F)(F)F)cc([N+](=O)[O-])c4s3)CC2)CC1 (stereo not drawn)	18200 ng/mL	40.4%	Non-Toxic	27500 ng·h/mL	10100 ng/mL	46.1%	1.77 h	8570 ng/mL	1.67 h	Non-Toxic	1.65 h	Non-Toxic	45900 ng·h/mL	5720 ng·h/mL	4.13 h	6.73 h	1.25 h	2.46 h	> 64 µg/mL	2.83 h	IC50 (CYP3A4): > 10 µM; IC50 (CYP2C9): > 10 µM; Activity [8]: 4.04 log10CFU; IC50 (CYP1A2): > 10 µM; MIC90 [22]: < 0.016 µg/mL; bioavailability [23]: 30.3%; Activity [24]: Non-Toxic; half-life [25]: 3.2 h; Cmax [26]: 6230 ng/mL; inhibition at 32 µg/mL [27]: 86%; Tmax [28]: 0.25 h; AUC(0-inf) [29]: 26800 ng·h/mL; AUC(0-inf) [30]: 128000 ng·h/mL; Cmax [31]: 2590 ng/mL; Activity [32]: Non-Toxic; Activity [33]: 2.4 log10CFU; IC50 (Cytochrome P450 2C19): 7.8 µM; IC50 (CYP2D6): > 10 µM; MIC [34]: > 32 µg/mL
O=c1nc(N2CCN(CC3CCCCC3)CC2)sc2c([N+](=O)[O-])cc(C(F)(F)F)cc12 [MACOZINONE]	804 ng/mL	10.2%	Non-Toxic	1660 ng·h/mL	694 ng/mL	10.7%	1.64 h	912 ng/mL	1.33 h	Non-Toxic	2.78 h	Non-Toxic	3120 ng·h/mL	1540 ng·h/mL	4.86 h	5.76 h	0.91 h	3.17 h	> 64 µg/mL	2.5 h	IC50 (Cytochrome P450 3A4): > 10 µM; IC50 (Cytochrome P450 2C9): > 10 µM; IC50 (Cytochrome P450 1A2): > 10 µM; MIC90 [22]: < 0.016 µg/mL; bioavailability [23]: 3.82%; Activity [24]: Non-Toxic; half-life [25]: 4.23 h; IC50 [35]: 102 µM; Cmax [26]: 463 ng/mL; inhibition at 32 µg/mL [27]: 78%; Tmax [28]: 0.25 h; AUC(0-inf) [29]: 1600 ng·h/mL; AUC(0-inf) [30]: 4720 ng·h/mL; Cmax [31]: 1440 ng/mL; Activity [32]: Non-Toxic; Activity [33]: 2.65 log10CFU; IC50 (Cytochrome P450 2C19): 3.77 µM; IC50 (Cytochrome P450 2D6): > 10 µM; MIC [34]: > 32 µg/mL
